Results: ChEMBL document CHEMBL5576157, “"Seasoning" antimalarial drugs' action: chloroquine bile salts as novel triple-stage antiplasmodial hits” (RSC Med Chem, 2024)
The source made the active and inactive calls. The calls are words filed in the database; no cut-off is given here.

Tests used:
Huh-7 = test: Cytotoxicity against human Huh-7 cells assessed as reduction in cell viability at 10 uM by AlamarBlue assay; format: toxicity, cell-based; conditions: huh-7, 10 µM
Procedure, shortened: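 Huh-7 hepatoma cells were cultured in RPMI with 10% FCS, non-essential amino acids, glutamine, penicillin/streptomycin and 10 mM HEPES pH 7, at 37 °C and 5% CO2, within the liver-stage infection setup. Viability was read by AlamarBlue following the manufacturer's protocol.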

[1] = Stability of compound assessed as degradation temperature at 25 to 500 degreeC under N2 gas by thermogravimetric analysis; format: physicochemical
Procedure, shortened: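 Thermogravimetric analysis heated samples from 25 to 500 °C at 5 °C/min under N2 flowing at 50 mL·min⁻¹.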

Erythrocyte = test: Hemolytic activity in RBC (unknown origin) assessed as hemolysis at 10 uM incubated for 1 hr by microplate reader assay; format: toxicity, cell-based; conditions: human
Procedure, shortened: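 Human blood had plasma removed by spinning. RBC were washed three times in 0.01 M PBS pH 7.4 and set to 6% hematocrit. They were mixed with an equal volume of compound at 20 µM in PBS with 1.3% DMSO and kept 1 h at 37 °C, then spun. Supernatant A450 was read. Hemolysis % was scaled between PBS/0.65% DMSO (negative) and 1% Triton X-100 (positive).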

Plasmodium falciparum [2] = test: Antimalarial activity against stage III gametocytes of Plasmodium falciparum 3D7 expressing GFP infected erythrocytes assessed inhibition of gametocyte level at 10 uM after 72 hrs followed by compound washout and measured after 24 hrs by Giemsa-staining based microscopic analysis relative to control; format: functional; conditions: 3D7, Erythrocyte
Procedure, shortened: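 P. falciparum 3D7HT-GFP was sorbitol-synchronized, and schizonts were Percoll-purified and cultured at 3% hematocrit until stage III gametocytes appeared. Microcultures of 1 mL (1-2% gametocytemia, 2.5% hematocrit) got 10 µM compound or DMSO (<0.3%) for 72 h, then compound-free medium for 24 h. Stage IV/V gametocytes were counted per 3000 RBC on Giemsa smears, in duplicate by two microscopists. Inhibition = 100 − (treated/drug-free control ×100).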

Plasmodium falciparum [3] = test: Antimalarial activity against blood stage chloroquine-sensitive Plasmodium falciparum 3D7 expressing GFP infected in erythrocytes assessed as reduction in parasitemia incubated for 72 hrs by flow cytometry analysis; format: functional, organism-based; conditions: 3D7, Erythrocyte
Procedure, shortened: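 Growth was read by flow cytometry on the GFP channel (488 nm excitation), counting 20,000–40,000 RBC per well. IC50 values were fitted from the curves and reported as the mean of at least three experiments, each in duplicate.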

Plasmodium falciparum [4] = test: Antimalarial activity against blood stage chloroquine-sensitive Plasmodium falciparum 3D7 expressing GFP infected in erythrocytes assessed as inhibition of parasite growth at 10 uM incubated for 72 hrs by flow cytometry analysis relative to control; format: functional; conditions: 3D7, Erythrocyte
Procedure, shortened: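 Unsynchronized P. falciparum 3D7-GFP culture (0,6% hematocrit, 0,5% parasitaemia) was exposed to 10 µM compound for 72 h at 37 °C and 5% CO2. Growth was read by flow cytometry of GFP (Fl-1, 488 nm excitation), counting 20,000–40,000 erythrocytes per well.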

Plasmodium berghei = test: Antimalarial activity against Plasmodium berghei sporozoites expressing firefly luciferase infected in human Huh-7 cells assessed reduction in parasite growth at 10 uM preincubated for 1 hr followed by infection and measured after 48 hrs by luminescence analysis; format: functional, organism-based; conditions: time 49.0 hrs
Procedure, shortened: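 Huh-7 hepatoma cells were grown in RPMI with 10% FCS, non-essential amino acids, glutamine, penicillin/streptomycin and 10 mM HEPES pH 7, at 37 °C and 5% CO2. Cells were seeded at 1.2×10⁴/well the day before. Compound medium was added ~1 h before infection with firefly luciferase P. berghei sporozoites freshly dissected from mosquito salivary glands, then spun at 1700 g for 5 min. Parasite load was read at 48 h by lysate luminescence after luciferin addition.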

Plasmodium falciparum [5] = test: Antimalarial activity against blood stage chloroquine-resistant Plasmodium falciparum Dd2 infected in erythrocytes assessed as reduction in parasitemia incubated for 72 hrs by flow cytometry analysis; format: functional, organism-based; conditions: Dd2, Erythrocyte

SMILES | Activity (Huh-7) | T [1] [°C] | Activity (Erythrocyte) | inhibition at 10 µM (Plasmodium falciparum [2]) [%] | IC50 (Plasmodium falciparum [3]) [nM] | inhibition at 10 µM (Plasmodium falciparum [4]) [%] | Activity (Plasmodium berghei) | IC50 (Plasmodium falciparum [5]) [nM]
COc1cc(NC(C)CCCN)c2ncccc2c1.C[C@H](CCC(=O)O)[C@H]1CC[C@H]2[C@@H]3[C@H](O)C[C@@H]4C[C@H](O)CC[C@]4(C)[C@H]3CC[C@]12C | Non-Toxic | 366 | Non-Toxic | 80 | 380 | 82 |  | 
COc1cc(NC(C)CCCN)c2ncccc2c1.C[C@H](CCC(=O)NCC(=O)O)[C@H]1CC[C@H]2[C@@H]3[C@H](O)C[C@@H]4C[C@H](O)CC[C@]4(C)[C@H]3C[C@H](O)[C@]12C | Non-Toxic | 255 | Non-Toxic | 81 | 384 | 82 |  | 
COc1cc(NC(C)CCCN)c2ncccc2c1.C[C@H](CCC(=O)O)[C@H]1CC[C@H]2[C@@H]3CC[C@@H]4C[C@H](O)CC[C@]4(C)[C@H]3CC[C@]12C [listing 1 of 2 here] |  |  |  |  |  |  | Active | 
CCN(CC)CCCC(C)Nc1ccnc2cc(Cl)ccc12.C[C@H](CCC(=O)NCC(=O)O)[C@H]1CC[C@H]2[C@@H]3[C@H](O)C[C@@H]4C[C@H](O)CC[C@]4(C)[C@H]3C[C@H](O)[C@]12C | Non-Toxic | 361 | Non-Toxic | 86 |  | 97 |  | 
CCN(CC)CCCC(C)Nc1ccnc2cc(Cl)ccc12.C[C@H](CCC(=O)O)[C@H]1CC[C@H]2[C@@H]3[C@H](O)C[C@@H]4C[C@H](O)CC[C@]4(C)[C@H]3CC[C@]12C | Non-Toxic | 255 | Non-Toxic | 87 |  | 97 |  | 
CCN(CC)CCCC(C)Nc1ccnc2cc(Cl)ccc12.C[C@H](CCC(=O)O)[C@H]1CC[C@H]2[C@@H]3CC[C@@H]4C[C@H](O)CC[C@]4(C)[C@H]3CC[C@]12C [listing 1 of 2 here] |  |  |  |  |  |  | Active | 
C[C@H](CCC(=O)NCC(=O)O)[C@H]1CC[C@H]2[C@@H]3[C@H](O)C[C@@H]4C[C@H](O)CC[C@]4(C)[C@H]3C[C@H](O)[C@]12C [GLYCOCHOLIC ACID] |  | 328 | Non-Toxic | 41 |  |  |  | 
CCN(CC)CCCC(C)Nc1ccnc2cc(Cl)ccc12.C[C@H](CCC(=O)O)[C@H]1CC[C@H]2[C@@H]3CC[C@@H]4C[C@H](O)CC[C@]4(C)[C@H]3C[C@H](O)[C@]12C | Non-Toxic | 242 | Non-Toxic | 86 |  | 97 |  | 
C[C@H](CCC(=O)O)[C@H]1CC[C@H]2[C@@H]3CC[C@@H]4C[C@H](O)CC[C@]4(C)[C@H]3CC[C@]12C [LITHOCHOLIC ACID] |  | 355 | Non-Toxic | 65 |  |  |  | 
CCN(CC)CCCC(C)Nc1ccnc2cc(Cl)ccc12.C[C@H](CCC(=O)O)[C@H]1CC[C@H]2[C@@H]3[C@H](O)C[C@@H]4C[C@H](O)CC[C@]4(C)[C@H]3C[C@H](O)[C@]12C | Non-Toxic | 253 | Non-Toxic | 88 |  | 97 |  | 
C[C@H](CCC(=O)O)[C@H]1CC[C@H]2[C@@H]3[C@H](O)C[C@@H]4C[C@H](O)CC[C@]4(C)[C@H]3C[C@H](O)[C@]12C [CHOLIC ACID] |  | 360 | Non-Toxic | 39 |  |  |  | 
CCN(CC)CCCC(C)Nc1ccnc2cc(Cl)ccc12.C[C@H](CCC(=O)O)[C@H]1CC[C@H]2[C@@H]3CC[C@@H]4C[C@H](O)CC[C@]4(C)[C@H]3CC[C@]12C [listing 2 of 2 here] | Non-Toxic | 367 | Non-Toxic | 90 |  | 97 |  | 
COc1cc(NC(C)CCCN)c2ncccc2c1.C[C@H](CCC(=O)O)[C@H]1CC[C@H]2[C@@H]3CC[C@@H]4C[C@H](O)CC[C@]4(C)[C@H]3C[C@H](O)[C@]12C | Non-Toxic | 348 | Non-Toxic | 86 | 600 | 82 |  | 
COc1cc(NC(C)CCCN)c2ncccc2c1.C[C@H](CCC(=O)O)[C@H]1CC[C@H]2[C@@H]3CC[C@@H]4C[C@H](O)CC[C@]4(C)[C@H]3CC[C@]12C [listing 2 of 2 here] | Non-Toxic | 253 | Non-Toxic | 83 | 424 | 82 |  | 
COc1cc(NC(C)CCCN)c2ncccc2c1.O=P(O)(O)O.O=P(O)(O)O (centres undefined) [PRIMAQUINE PHOSPHATE] |  |  | Non-Toxic | 93 | 415 | 83 |  | 464
C[C@H](CCC(=O)O)[C@H]1CC[C@H]2[C@@H]3CC[C@@H]4C[C@H](O)CC[C@]4(C)[C@H]3C[C@H](O)[C@]12C [DEOXYCHOLIC ACID] |  | 357 | Non-Toxic | 42 |  |  |  | 
C[C@H](CCC(=O)NCCCCNc1ccnc2cc(Cl)ccc12)[C@H]1CC[C@H]2[C@@H]3[C@H](O)C[C@@H]4C[C@H](O)CC[C@]4(C)[C@H]3C[C@H](O)[C@]12C | Non-Toxic | 250 | Non-Toxic | 91 | 108 |  | Active | 562
COc1cc(NC(C)CCCN)c2ncccc2c1.C[C@H](CCC(=O)O)[C@H]1CC[C@H]2[C@@H]3[C@H](O)C[C@@H]4C[C@H](O)CC[C@]4(C)[C@H]3C[C@H](O)[C@]12C | Non-Toxic | 359 | Non-Toxic | 91 | 589 | 82 |  | 
CCN(CC)CCCC(C)Nc1ccnc2cc(Cl)ccc12.O=P(O)(O)O.O=P(O)(O)O (centres undefined) [CHLOROQUINE PHOSPHATE] |  |  | Non-Toxic | 72 |  | 98 |  | 
